Screens: PubChem BioAssay, several laboratories
The list is not random: actives were taken first. Their share in the collection is about 1.8%.
NSD2 inh – blocks human histone methyltransferase NSD2; NSD2 peptide methylation, AlphaScreen, 120 min; inhibition, % at 12.5 µM; hit rate 0.54% among 310,000; O96028; in the data active = inhibition above about 50%
TDP2 inh – blocks human TDP2 phosphodiesterase activity | recombinant TDP2, T5PNP hydrolysis, p-nitrophenol absorbance 415 nm | inhibition, % at 12.8 µM | hit rate 0.34% among 370,000 | AID 720702;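 active = inhibition above the mean of all tested compounds plus 3 SD, set per campaign, cut at about 25% in these data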;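 also: 0% = DMSO with enzyme and 100% = buffer with substrate but no TDP2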
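Test system: Human TDP2 enzyme | Reagent: 5 mM T5PNP | Compound dosing: 12.8 µM single point, 1% DMSO | Incubation: Enzyme reaction with compound for 2 h at 37 °C | Technique: p-Nitrophenol epi absorbance | Read-out: % inhibition relative to enzyme-containing and enzyme-free wells | Benchmarks: High control without enzyme, low control DMSO plus TDP2 | Replicates: Singlicate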
LEDGF integ inh – blocks HIV-1 LEDGF/p75-dependent DNA integration; TR-FRET IN-LEDGF/p75 DNA integration, Eu/Cy5; inhibition, % at 3.7 µM; hit rate 0.64% among 370,000; AID 743269;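 active = inhibition above the screen-wide mean plus 3 SD, cut at about 13% in these data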;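 also: signal is the Cy5 over europium emission ratio at 671 and 618 nm; 0% = plate median of compound wells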
MBD2 inh – inhibitors of human MBD2 binding to methylated oligonucleotide; Q9UBB5; hit rate 0.31% among 370,000; TR-FRET; inhibition, % at 4.4 µM; AID 686964; in the data active = inhibition above about 13%
UHRF1 binding – human UHRF1 methylated DNA binding inhibitors; hit rate 0.75% among 370,000; inhibition, % at 4.4 µM; UHRF1 binding to methylated oligo, TR-FRET; AID 687016; in the data active = inhibition above about 21%;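 also: UHRF1 SRA domain binding a hemimethylated CpG hairpin DNA probe; 0% = median of test compound wells and 100% = reference inhibitor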
Casp6 inh – inhibitors of human caspase-6; P55212; purified caspase-6, Z-VEID-R110 cleavage fluorescence; inhibition, % at 12.5 µM; hit rate 0.53% among 350,000; AID 686996;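 active = mean inhibition across replicates at least about 35%, with every replicate also reaching that limit, limit read from the data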;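 also: 0% = median of neutral control wells and 100% = no fluorescence left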
TDP2 confirm – human TDP2 inhibition, confirmation; shares compounds with TDP2 inh; recombinant human TDP2, absorbance read-out; inhibition, % at 12.8 µM; hit rate 22% among 1,100; in the data active = inhibition above about 25%;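 also: 0% = vehicle with enzyme and 100% = no enzyme buffer only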
Active calls of the source: *; nt = no result given.

SMILES | NSD2 inh | TDP2 inh | LEDGF integ inh | MBD2 inh | UHRF1 binding | Casp6 inh | TDP2 confirm
Cc1ccc(C(=O)N/N=C/c2ccc(-c3ccc(Br)cc3[N+](=O)[O-])o2)o1 | 1 | 27* | 1 | -5 | -8 | 4 | 13
O=C(NC1CC2CCCC(C1)N2C(=O)Nc1cccc(F)c1)C1CC1 (stereo not drawn) | 4 | 28* | -1 | -2 | -2 | 3 | 13
Cn1cccc1CC(=O)N/N=C/c1ccco1 | 0 | 0 | 5 | -2 | -1 | 16 | nt
CCN(CC)CCN(Cc1cc2cc3c(cc2[nH]c1=O)OCO3)C(=S)NCc1ccco1 | 13 | 8 | -3 | -3 | -1 | -20 | nt
CCOc1ccccc1NC(=O)C(NCCN(C)C)c1ccccc1 (stereo not drawn) | 2 | 27* | 1 | -1 | 0 | -3 | 13
CC1=NN(c2ccccc2)C(=O)C1C(=O)c1cc([N+](=O)[O-])cc([N+](=O)[O-])c1 (stereo not drawn) | 9 | 47* | 4 | -2 | -9 | 2 | 10
CC(=O)N(C)C[C@H]1Oc2cc(C#Cc3ccncc3)ccc2S(=O)(=O)N([C@H](C)CO)C[C@@H]1C | nt | nt | nt | nt | nt | 3 | nt
COC(=O)CCCC1=CC2=C(c3ccccc3)C(=O)C(C)(OC(=O)C3CCCC3)C(=O)C2=CN1CC(C)C (stereo not drawn) | nt | 25* | 7 | 0 | 4 | 11 | 14
CC(C)(C)OC(=O)NCCOCCOCCNc1ncnc2ccc(Br)cc12 | nt | nt | nt | nt | nt | 3 | nt
Cc1noc(C)c1NC(=O)Nc1ccc2c(c1)CC(=O)N([C@@H](C)CO)C[C@H](C)[C@@H](CN(C)Cc1ccc(C(=O)Nc3ccccc3N)cc1)O2 | nt | nt | nt | nt | nt | 1 | nt
COc1cccc(NC(=O)N2CCCC2C(=O)NC23CC4CC(CC(C4)C2)C3)c1 (stereo not drawn) | -3 | 33* | 4 | 1 | 1 | -1 | 7
C[C@@H]1CN([C@H](C)CO)C(=O)c2cc(/C=C/c3ccccc3)cnc2O[C@@H]1CN(C)C(=O)NC1CCCCC1 | nt | nt | nt | nt | nt | -9 | nt
C[C@H]1CCCCO[C@H](CN(C)CC2CCCCC2)[C@@H](C)CN([C@@H](C)CO)C(=O)c2cc(NS(=O)(=O)c3cccs3)ccc2O1 | nt | nt | nt | nt | nt | 1 | nt
Cc1[nH]n(-c2ccccc2)c(=O)c1/C=N/N(c1ccccc1)c1ccccc1 | 28 | 40* | 5 | -5 | 3 | -2 | -3
CO[C@@H]1CN(C)C(=O)c2ccc(NS(=O)(=O)c3ccccc3)cc2OC[C@H](C)N(Cc2cccnc2)C[C@@H]1C | nt | nt | nt | nt | nt | 2 | nt
COCN(C#N)c1nc(N(C)C)nc(N(C)C)n1 | 1 | 29* | 2 | 0 | 45* | 1 | 4
O=C(COc1ccccc1F)Nc1ccc2[nH]c(=O)[nH]c2c1 | 28 | 28* | 1 | -7 | 0 | 1 | 6
Cc1ccc(S(=O)(=O)Nc2ccc3c(c2)C(=O)N(C)[C@H]2CC[C@@H](CC(=O)O)O[C@@H]2CO3)cc1 | nt | nt | nt | nt | nt | 1 | nt
COc1ccc(NC(=O)Nc2ccc3c(c2)CC(=O)N([C@@H](C)CO)C[C@@H](C)[C@@H](CN(C)S(C)(=O)=O)O3)cc1 | nt | nt | nt | nt | nt | 0 | nt
Cc1nn(-c2ccccc2)c(N)c1C1(O)C(=O)Nc2ccc([N+](=O)[O-])cc21 (stereo not drawn) | 11 | 33* | -4 | 0 | -4 | 7 | -4
Cc1cc(C)cc(N2C(=O)C=CC2=O)c1 | -1 | 11 | 4 | -5 | 1 | -1 | nt
O=C(C1CCCCC1)N1CCN(C(=O)C2CCCCC2)CC1 | -2 | -11 | -9 | 2 | 2 | 1 | nt
O=C(C[C@H]1CC[C@H]2[C@@H](COC[C@H](O)CN2S(=O)(=O)c2ccc(Cl)cc2)O1)NCCN1CCCCC1 | nt | nt | nt | nt | nt | 2 | nt
CSc1ccc(/C=C2\C(=N)N3N=C(CC(=O)N4CCOCC4)SC3=NC2=O)cc1 | 8 | 9 | 3 | -4 | 0 | -1 | nt
Cc1ccc(S(=O)(=O)N(C)C[C@@H]2OCCCC[C@H](C)Oc3ccc(NC(=O)NC4CCCCC4)cc3C(=O)N([C@H](C)CO)C[C@H]2C)cc1 | nt | nt | nt | nt | nt | 1 | nt
SMILES | NSD2 inh | TDP2 inh | LEDGF integ inh | MBD2 inh | UHRF1 binding | Casp6 inh | TDP2 confirm
CCC1CCCCN1C(=O)CNCC1CCCO1 (stereo not drawn) | 13 | 33* | -1 | -3 | -1 | -6 | 7
Cc1ccc(S(=O)(=O)N(C)C[C@@H]2Oc3ccc(NC(=O)C4CC4)cc3CC(=O)N([C@H](C)CO)C[C@@H]2C)cc1 | nt | nt | nt | nt | nt | -1 | nt
Cc1ccc(Cl)cc1NS(=O)(=O)c1cn(C)nc1C | 2 | 25* | -2 | 1 | -2 | -1 | 11
C[C@H](CO)N1C[C@H](C)[C@H](CN(C)C(=O)Nc2ccc3c(c2)OCO3)Oc2c(NC(=O)NC3CCCCC3)cccc2C1=O | nt | nt | nt | nt | nt | 4 | nt
O=C(Nc1c(-c2ccc(Cl)cc2)[nH][nH]c1=O)c1ccc(Br)cc1 | nt | 38* | 7 | -9 | 3 | 14 | 14
Cc1ccccc1CN1CCN(C(=O)c2ccc(F)cc2)CC1 | -1 | 29* | 3 | 1 | -1 | 3 | 11
Cc1ccc(S(=O)(=O)NCC[C@H]2CC[C@H](NC(=O)C3CCOCC3)[C@H](CO)O2)cc1 | nt | nt | nt | nt | nt | 3 | nt
CCc1cccc(NC(=O)c2sc3nc4n(c(=O)c3c2C)CCC4)c1 | 2 | 55* | -2 | 2 | 0 | nt | 9
C[C@H]1CN([C@@H](C)CO)C(=O)c2cccc(NC(=O)Nc3cccc4ccccc34)c2O[C@@H]1CN(C)C(=O)Nc1ccc2c(c1)OCO2 | nt | nt | nt | nt | nt | 1 | nt
O=C(C[C@H]1CC[C@H]2[C@@H](COC[C@@H](O)CN2S(=O)(=O)c2ccc(F)cc2)O1)NCc1ccncn1 | nt | nt | nt | nt | nt | 1 | nt
CC1=C(C)CC(C(=O)NCc2ccccc2F)C(C(=O)O)C1 (stereo not drawn) | -3 | 25* | 2 | 0 | 0 | 5 | 11
CCN1CCN(C(=S)NCCOC)CC1 | 1 | -9 | 0 | -1 | 0 | 2 | nt
O=c1[nH]c2c(s1)C(c1ccco1)C1C3CCC(C3)C1S2 (stereo not drawn) | 8 | 34* | 7 | 5 | 3 | nt | 7
Cc1noc(C)c1S(=O)(=O)Nc1ccc2c(c1)C(=O)N([C@H](C)CO)C[C@H](C)[C@@H](CN(C)S(=O)(=O)c1ccc(F)cc1)OCCCC[C@@H](C)O2 | nt | nt | nt | nt | nt | 0 | nt
O=C1CCC(=O)N1CC(=O)N1CCCc2ccccc21 | 0 | 25* | -1 | 0 | 2 | -2 | 13
COc1ccc(Nc2nc3ccccc3n3cnnc23)cc1Cl | 1 | 26* | 1 | 2 | -5 | -1 | -4
CC1=NN(c2ccccc2)C(=O)C1=C(C)C | 11 | 37* | 5 | -6 | -7 | 7 | 12
